Test results reported in ChEMBL document CHEMBL1914423, “New imidazo[2,1-b]thiazole derivatives: synthesis, in vitro anticancer evaluation, and in silico studies” (Eur J Med Chem, 2011).

Tests used:
HL-60(TB) = assay: Anticancer activity against human HL-60(TB) cells after 48 hrs by SRB assay; format: functional; details: HL-60, 48 h
Outline: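 NCI-60 five-dose screen. Cells grown in RPMI 1640 with 5% FBS and 2 mM L-glutamine, seeded at 5000–40,000 cells/well, and held 24 h at 37 °C and 5% CO₂ before drug. DMSO stocks were diluted into five concentrations (10-fold or ½-log steps). Settled suspension cells were fixed with cold TCA, SRB-stained, and read at 515 nm. […] was taken where [(Ti−Tz)/(C−Tz)]×100 = 50.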

A549 = assay: Anticancer activity against human A549 cells after 48 hrs by SRB assay; format: functional; details: A549, 48 h
Outline: (§1)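 NCI five-dose screen. Cells in RPMI 1640 with 5% FBS and 2 mM L-glutamine, seeded at 5000–40,000 cells/well according to doubling time, then pre-incubated 24 h at 37 °C in 5% CO2. Drugs dissolved in DMSO, five concentrations by 10-fold or 1/2-log dilution. Cells fixed with TCA, SRB-stained, A515 read. IC50 solved from [(Ti−Tz)/(C−Tz)]×100 = 50.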

EKVX = assay: Anticancer activity against human EKVX cells after 48 hrs by SRB assay; format: functional; outline: as §1
NCI-H226 = assay: Anticancer activity against human NCI-H226 cells after 48 hrs by SRB assay; format: functional; details: NCI-H226, 48 h
NCI-H522 = assay: Anticancer activity against human NCI-H522 cells after 48 hrs by SRB assay; format: functional; details: NCI-H522, 48 h; for CC50: read-out: LC50 (the source's name)
HCC 2998 = assay: Anticancer activity against human HCC2998 cells after 48 hrs by SRB assay; format: functional; details: HCC 2998, 48 h; for CC50: read-out: LC50 (the source's name); outline: as §1
HCT-116 = assay: Anticancer activity against human HCT116 cells after 48 hrs by SRB assay; format: functional; details: HCT-116, 48 h; for CC50: read-out: LC50 (the source's name); outline: as §1
SW-620 = assay: Anticancer activity against human SW620 cells after 48 hrs by SRB assay; format: functional; details: SW-620, 48 h; for CC50: read-out: LC50 (the source's name)
Outline: (§2)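 NCI-60 five-dose mode: cells in RPMI 1640 with 5% FBS and 2 mM glutamine, plated at 5000–40,000 cells/well, and preincubated 24 h, with time-zero plates TCA-fixed. Drug given at five concentrations (10-fold or ½-log serial dilutions). Cold TCA fixation 60 min at 4 °C, SRB stain, Tris solubilization, A515. IC50 taken where [(Ti−Tz)/(C−Tz)]×100 = 50.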

SNB-19 = assay: Anticancer activity against human SNB19 cells after 48 hrs by SRB assay; format: functional; details: SNB-19, 48 h; for CC50: read-out: LC50 (the source's name)
SNB-75 = assay: Anticancer activity against human SNB75 cells after 48 hrs by SRB assay; format: functional; details: SNB-75, 48 h; for CC50: read-out: LC50 (the source's name)
U-251 = assay: Anticancer activity against human U251 cells after 48 hrs by SRB assay; format: functional; details: U-251, 48 h; for CC50: read-out: LC50 (the source's name); outline: as §2
SK-MEL-2 = assay: Anticancer activity against human SK-MEL-2 cells after 48 hrs by SRB assay; format: functional; details: SK-MEL-2, 48 h; for CC50: read-out: LC50 (the source's name)
SK-MEL-28 = assay: Anticancer activity against human SK-MEL-28 cells after 48 hrs by SRB assay; format: functional; details: SK-MEL-28, 48 h; for CC50: read-out: LC50 (the source's name)
UACC-62 = assay: Anticancer activity against human UACC62 cells after 48 hrs by SRB assay; format: functional; details: UACC-62, 48 h; for CC50: read-out: LC50 (the source's name); outline: as §2
IGROV-1 = assay: Anticancer activity against human IGROV1 cells after 48 hrs by SRB assay; format: functional; details: IGROV-1, 48 h; for CC50: read-out: LC50 (the source's name); outline: as §1
OVCAR-3 = assay: Anticancer activity against human OVCAR3 cells after 48 hrs by SRB assay; format: functional; details: OVCAR-3, 48 h; for CC50: read-out: LC50 (the source's name)
OVCAR-4 = assay: Anticancer activity against human OVCAR4 cells after 48 hrs by SRB assay; format: functional; details: OVCAR-4, 48 h
OVCAR-5 = assay: Anticancer activity against human OVCAR5 cells after 48 hrs by SRB assay; format: functional; details: OVCAR-5, 48 h
OVCAR-8 = assay: Anticancer activity against human OVCAR8 cells after 48 hrs by SRB assay; format: functional; details: OVCAR-8, 48 h
A498 = assay: Anticancer activity against human A498 cells after 48 hrs by SRB assay; format: functional; details: A498, 48 h; for CC50: read-out: LC50 (the source's name); outline: as §1
ACHN = assay: Anticancer activity against human ACHN cells after 48 hrs by SRB assay; format: functional; details: for CC50: read-out: LC50 (the source's name); outline: as §1
RXF 393 = assay: Anticancer activity against human RXF393 cells after 48 hrs by SRB assay; format: functional; details: RXF 393, 48 h; for CC50: read-out: LC50 (the source's name)
UO-31 = assay: Anticancer activity against human UO31 cells after 48 hrs by SRB assay; format: functional; details: UO-31, 48 h; for CC50: read-out: LC50 (the source's name); outline: as §2
PC-3 = assay: Anticancer activity against human PC3 cells after 48 hrs by SRB assay; format: functional; details: PC-3, 48 h; for CC50: read-out: LC50 (the source's name)
MCF7 = assay: Anticancer activity against human MCF7 cells after 48 hrs by SRB assay; format: functional; details: MCF7, 48 h; for CC50: read-out: LC50 (the source's name); outline: as §1
MDA-MB-231 = assay: Anticancer activity against human MDA-MB-231 cells after 48 hrs by SRB assay; format: functional; details: MDA-MB-231, 48 h; for CC50: read-out: LC50 (the source's name); outline: as §1
LOX IMVI = assay: Antiproliferative activity against human LOXIMVI cells after 48 hrs by MTT assay; format: functional, cell-based
Malme-3M = assay: Antiproliferative activity against human MALME-3M cells after 48 hrs by MTT assay; format: functional, cell-based
[1] = read-out: LC50 (the source's name)

O=C(NCCNc1nccc(-c2c(-c3cccc(O)c3)nc3sccn23)n1)Nc1cccc(C(F)(F)F)c1
GI50 (HL-60(TB)): 2.85 µM | LC50 (HL-60(TB)): > 100 µM | TGI (HL-60(TB)): 6.03 µM | GI50 (A549): 2.98 µM | LC50 (concentration giving 50% net tumour cell kill) (A549): > 100 µM | TGI (A549): 8.44 µM | GI50 (EKVX): 4.16 µM | LC50 (EKVX): > 100 µM | TGI (EKVX): 36.6 µM | GI50 (NCI-H226): 9.99 µM | LC50 (concentration killing 50% of tumour cells) (NCI-H226): 81 µM | TGI (NCI-H226): 28.5 µM | GI50 (NCI-H522): 2.11 µM | TGI (NCI-H522): 5 µM | CC50 (NCI-H522): 20.9 µM | GI50 (HCC 2998): 2.68 µM | TGI (HCC 2998): 5.77 µM | CC50 (HCC 2998): 74.9 µM | GI50 (HCT-116): 3.58 µM | TGI (HCT-116): 11.5 µM | CC50 (HCT-116): 74.3 µM | GI50 (SW-620): 3.84 µM | TGI (SW-620): 13.4 µM | CC50 (SW-620): 64.5 µM | GI50 (SNB-19): 5.08 µM | TGI (SNB-19): 36.2 µM | CC50 (SNB-19): > 100 µM | GI50 (SNB-75): 2.5 µM | TGI (SNB-75): 12.7 µM | CC50 (SNB-75): 62.5 µM | GI50 (U-251): 4.95 µM | TGI (U-251): 23.6 µM | CC50 (U-251): > 100 µM | GI50 (SK-MEL-2): 2.8 µM | TGI (SK-MEL-2): 6.07 µM | CC50 (SK-MEL-2): 36 µM | GI50 (SK-MEL-28): 2.68 µM | TGI (SK-MEL-28): 10 µM | CC50 (SK-MEL-28): 62.2 µM | GI50 (UACC-62): 1.94 µM | TGI (UACC-62): 6.51 µM | CC50 (UACC-62): 28.2 µM | GI50 (IGROV-1): 3.48 µM | TGI (IGROV-1): 13.1 µM | CC50 (IGROV-1): 93.4 µM | GI50 (OVCAR-3): 5.52 µM | TGI (OVCAR-3): 22.7 µM | CC50 (OVCAR-3): 87.3 µM | GI50 (OVCAR-4): 3.97 µM | TGI (OVCAR-4): 14.2 µM | CC50 (OVCAR-4; [1]): 39.7 µM | GI50 (OVCAR-5): 16.3 µM | TGI (OVCAR-5): 65.3 µM | CC50 (OVCAR-5; [1]): > 100 µM | GI50 (OVCAR-8): 3.56 µM | TGI (OVCAR-8): 11 µM | CC50 (OVCAR-8; [1]): 37.6 µM | GI50 (A498): 7.33 µM | TGI (A498): 32.6 µM | CC50 (A498): > 100 µM | GI50 (ACHN): 5.79 µM | TGI (ACHN): 45.7 µM | CC50 (ACHN): > 100 µM | GI50 (RXF 393): 2.41 µM | TGI (RXF 393): 5.1 µM | CC50 (RXF 393): 12.9 µM | GI50 (UO-31): 3.25 µM | TGI (UO-31): 16.8 µM | CC50 (UO-31): 98.1 µM | GI50 (PC-3): 2.94 µM | TGI (PC-3): 12.6 µM | CC50 (PC-3): > 100 µM | GI50 (MCF7): 3.57 µM | TGI (MCF7): 16 µM | CC50 (MCF7): 78.1 µM | GI50 (MDA-MB-231): 3.52 µM | TGI (MDA-MB-231): 12.3 µM | CC50 (MDA-MB-231): > 100 µM

O=C(NCCNc1nccc(-c2c(-c3cccc(O)c3)nc3sccn23)n1)c1ccccc1O
IC50 (LOX IMVI): 2.65 µM | IC50 (Malme-3M): 0.152 µM | GI50 (HL-60(TB)): 4.95 µM | LC50 (HL-60(TB)): > 100 µM | TGI (HL-60(TB)): > 100 µM | GI50 (A549): 11 µM | LC50 (concentration giving 50% net tumour cell kill) (A549): > 100 µM | TGI (A549): 49 µM | GI50 (EKVX): 7.81 µM | LC50 (EKVX): > 100 µM | TGI (EKVX): 39.1 µM | GI50 (NCI-H226): 4.61 µM | LC50 (concentration killing 50% of tumour cells) (NCI-H226): > 100 µM | TGI (NCI-H226): 29.6 µM | GI50 (NCI-H522): 4.83 µM | TGI (NCI-H522): 20.4 µM | CC50 (NCI-H522): 57 µM | GI50 (HCC 2998): 3.55 µM | TGI (HCC 2998): 16.5 µM | CC50 (HCC 2998): > 100 µM | GI50 (HCT-116): 5.13 µM | TGI (HCT-116): > 100 µM | CC50 (HCT-116): > 100 µM | GI50 (SW-620): 5.43 µM | TGI (SW-620): 49.5 µM | CC50 (SW-620): > 100 µM | GI50 (SNB-19): 5.02 µM | TGI (SNB-19): > 100 µM | CC50 (SNB-19): > 100 µM | GI50 (SNB-75): 2.65 µM | TGI (SNB-75): 20.5 µM | CC50 (SNB-75): > 100 µM | GI50 (U-251): 0.152 µM | TGI (U-251): 18.7 µM | CC50 (U-251): 64.6 µM | GI50 (SK-MEL-2): 0.651 µM | TGI (SK-MEL-2): 15.9 µM | CC50 (SK-MEL-2): > 100 µM | GI50 (SK-MEL-28): 0.161 µM | TGI (SK-MEL-28): 11.1 µM | CC50 (SK-MEL-28): 61.2 µM | GI50 (UACC-62): 8.32 µM | TGI (UACC-62): 96.9 µM | CC50 (UACC-62): > 100 µM | GI50 (IGROV-1): 17.4 µM | TGI (IGROV-1): 92.9 µM | CC50 (IGROV-1): > 100 µM | GI50 (OVCAR-3): 3.35 µM | TGI (OVCAR-3): 30.3 µM | CC50 (OVCAR-3): > 100 µM | GI50 (A498): 14.5 µM | TGI (A498): 33.7 µM | CC50 (A498): 78.1 µM | GI50 (ACHN): 3.89 µM | TGI (ACHN): > 100 µM | CC50 (ACHN): > 100 µM | GI50 (RXF 393): 3.19 µM | TGI (RXF 393): 21.2 µM | CC50 (RXF 393): > 100 µM | GI50 (UO-31): 5.68 µM | TGI (UO-31): 19.7 µM | CC50 (UO-31): 72.8 µM | GI50 (PC-3): 5.15 µM | TGI (PC-3): 77.6 µM | CC50 (PC-3): > 100 µM | GI50 (MCF7): 4.03 µM | TGI (MCF7): 22.2 µM | CC50 (MCF7): > 100 µM | GI50 (MDA-MB-231): 2.63 µM | TGI (MDA-MB-231): 62.3 µM | CC50 (MDA-MB-231): > 100 µM
